Measured values as given in ChEMBL document CHEMBL1275524, “Activities of antifungal agents against yeasts and filamentous fungi: assessment according to the methodology of the European Committee on Antimicrobial Susceptibility Testing” (2008).
Values after ≈ are worked out from the molar mass of the structure shown.

How the values were obtained:
Candida albicans [1] = experiment: Antifungal activity against Candida albicans; assay type: functional
Method in brief: (§1)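 Broth microdilution in flat-bottom plates in RPMI 1640 with 2% glucose; inoculum 0.5 × 105 to 2.5 × 10^5 CFU/ml. MICs were read spectrophotometrically at 24 h. AMB endpoint: ≥90% growth reduction vs drug-free control well. Azole and CPF endpoint: 50% reduction in optical density. MFC was taken as the lowest concentration giving 99% killing.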

Nakaseomyces glabratus [2] = experiment: Antifungal activity against Candida glabrata; assay type: functional; method in brief: as §1
Candida parapsilosis [3] = experiment: Antifungal activity against Candida parapsilosis; assay type: functional; conditions: Lodderomyces parapsilosis; method in brief: as §1
Pichia kudriavzevii [4] = experiment: Antifungal activity against Candida krusei; assay type: functional
Method in brief: (§2)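 EUCAST broth microdilution for yeasts in flat-bottom plates, RPMI 1640 with 2% glucose, inoculum 0.5 × 105 to 2.5 × 10^5 CFU/ml. […] MFC is the lowest concentration giving 99% killing.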

Clavispora lusitaniae [5] = experiment: Antifungal activity against Candida lusitaniae; assay type: functional; method in brief: as §1
Candida tropicalis [6] = experiment: Antifungal activity against Candida tropicalis; assay type: functional; method in brief: as §1
[7] = tested on: Meyerozyma guilliermondii; experiment: Antifungal activity against Candida guilliermondii; assay type: functional; method in brief: as §1
Saccharomyces cerevisiae [8] = experiment: Antifungal activity against Saccharomyces cerevisiae; assay type: functional
Method in brief: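 Broth microdilution following EUCAST for fermentative yeasts, in flat-bottom plates with RPMI 1640 plus 2% glucose. Inoculum was 0.5 × 10^5 to 2.5 × 10^5 CFU/ml. End points were read spectrophotometrically at 24 h: ≥90% growth reduction versus a drug-free control for amphotericin B, and 50% OD reduction for azoles and caspofungin. MFC was the lowest concentration giving 99% killing.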

[9] = Antifungal activity against Cryptococcus neoformans var. neoformans; assay type: functional; conditions: Cryptococcus deneoformans
Method in brief: (§3)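 EUCAST yeast microdilution, modified for nonfermentative yeasts: plates were sealed and agitated at 350 rpm and 30°C for 48 h.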

Cryptococcus gattii [10] = experiment: Antifungal activity against Cryptococcus neoformans var. gattii; assay type: functional, Cryptococcus bacillisporus; method in brief: as §3
Trichosporon inkin [11] = experiment: Antifungal activity against Trichosporon inkin; assay type: functional
Method in brief: (§4)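 Nonfermentative yeasts were tested by the EUCAST microdilution recommendations with one change: plates were sealed and agitated at 350 rpm and 30°C for 48 h.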

Trichosporon asahii [12] = experiment: Antifungal activity against Trichosporon asahii; assay type: functional; method in brief: as §4
Geotrichum candidum [13] = experiment: Antifungal activity against Geotrichum candidum; assay type: functional
Aspergillus fumigatus [14] = experiment: Antifungal activity against Aspergillus fumigatus; assay type: functional
Aspergillus terreus [15] = experiment: Antifungal activity against Aspergillus terreus; assay type: functional
Aspergillus flavus [16] = experiment: Antifungal activity against Aspergillus flavus; assay type: functional
Aspergillus niger [17] = experiment: Antifungal activity against Aspergillus niger; assay type: functional
Rhizomucor = experiment: Antifungal activity against Rhizomucor species; assay type: functional
Lichtheimia corymbifera = experiment: Antifungal activity against Absidia corymbifera; assay type: functional
Absidia = experiment: Antifungal activity against Absidia species; assay type: functional
[18] = Antifungal activity against Rhizopus microsporus var. oligosporus; assay type: functional
Method in brief: (§5)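 Broth microdilution following the EUCAST reference procedure for spore-forming moulds, in flat-bottom plates with RPMI 1640 plus 2% glucose. Inoculum was 2 × 10^5 to 5 × 10^5 CFU/ml. MICs were read visually at 24 and 48 h as 100% growth reduction versus a drug-free control for polyenes and azoles. MEC was used for caspofungin. Tests were run in duplicate and repeated twice.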

Rhizopus arrhizus = experiment: Antifungal activity against Rhizopus oryzae; assay type: functional; method in brief: as §5
Rhizopus = experiment: Antifungal activity against Rhizopus species; assay type: functional; method in brief: as §5
Mucor hiemalis = experiment: Antifungal activity against Mucor hiemalis; assay type: functional
Mucor = experiment: Antifungal activity against Mucor species; assay type: functional
Cunninghamella [19] = experiment: Antifungal activity against Cunninghamella species; assay type: functional
Lomentospora prolificans = experiment: Antifungal activity against Scedosporium prolificans; assay type: functional; method in brief: as §5
Scedosporium apiospermum = experiment: Antifungal activity against Scedosporium apiospermum; assay type: functional; method in brief: as §5
Talaromyces marneffei = experiment: Antifungal activity against Penicillium marneffei; assay type: functional
Penicillium sp. = experiment: Antifungal activity against Penicillium species; assay type: functional
Fusarium solani = experiment: Antifungal activity against Fusarium solani; assay type: functional
Fusarium oxysporum = experiment: Antifungal activity against Fusarium oxysporum; assay type: functional
Sporothrix schenckii = experiment: Antifungal activity against Sporothrix schenckii; assay type: functional; method in brief: as §5
Curvularia lunata = experiment: Antifungal activity against Curvularia lunata; assay type: functional
Curvularia australiensis = experiment: Antifungal activity against Bipolaris australiensis; assay type: functional
Method in brief: (§6)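 Dematiaceous fungi were tested by the EUCAST spore-forming mold reference procedure: flat-bottom microdilution plates, RPMI 1640 plus 2% glucose, inoculum 2 × 105 to 5 × 10^5 CFU/ml. Endpoints were read visually at 24 and 48 h. Polyenes and azoles: 100% growth reduction vs drug-free control. CPF: minimum effective concentration. Run in duplicate and repeated twice.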

[20] = Antifungal activity against Rhinocladiella aquaspersa; assay type: functional; method in brief: as §6
Candida albicans [21] = experiment: Antifungal activity against Candida albicans by EUCAST method; assay type: functional; method in brief: as §1
Nakaseomyces glabratus [22] = experiment: Antifungal activity against Candida glabrata by EUCAST method; assay type: functional; method in brief: as §1
Candida parapsilosis [23] = experiment: Antifungal activity against Candida parapsilosis by EUCAST method; assay type: functional; conditions: Lodderomyces parapsilosis; method in brief: as §1
Pichia kudriavzevii [24] = experiment: Antifungal activity against Candida krusei by EUCAST method; assay type: functional; method in brief: as §1
Clavispora lusitaniae [25] = experiment: Antifungal activity against Candida lusitaniae by EUCAST method; assay type: functional; method in brief: as §1
Candida tropicalis [26] = experiment: Antifungal activity against Candida tropicalis by EUCAST method; assay type: functional; method in brief: as §1
[27] = tested on: Meyerozyma guilliermondii; experiment: Antifungal activity against Candida guilliermondii by EUCAST method; assay type: functional; method in brief: as §1
Saccharomyces cerevisiae [28] = experiment: Antifungal activity against Saccharomyces cerevisiae by EUCAST method; assay type: functional; method in brief: as §2
[29] = Antifungal activity against Cryptococcus neoformans var. neoformans by EUCAST method; assay type: functional; conditions: Cryptococcus deneoformans; method in brief: as §3
Cryptococcus gattii [30] = experiment: Antifungal activity against Cryptococcus neoformans var. gattii by EUCAST method; assay type: functional, Cryptococcus bacillisporus; method in brief: as §3
Trichosporon inkin [31] = experiment: Antifungal activity against Trichosporon inkin by EUCAST method; assay type: functional; method in brief: as §4
Trichosporon asahii [32] = experiment: Antifungal activity against Trichosporon asahii by EUCAST method; assay type: functional; method in brief: as §4
Geotrichum candidum [33] = experiment: Antifungal activity against Geotrichum candidum by EUCAST method; assay type: functional
Aspergillus fumigatus [34] = experiment: Antifungal activity against Aspergillus fumigatus by EUCAST method; assay type: functional
Aspergillus terreus [35] = experiment: Antifungal activity against Aspergillus terreus by EUCAST method; assay type: functional
Aspergillus flavus [36] = experiment: Antifungal activity against Aspergillus flavus by EUCAST method; assay type: functional
Aspergillus niger [37] = experiment: Antifungal activity against Aspergillus niger by EUCAST method; assay type: functional
Cunninghamella [38] = experiment: Antifungal activity against Cunninghamella species by EUCAST method; assay type: functional

C[C@@H](c1ncncc1F)[C@](O)(Cn1cncn1)c1ccc(F)cc1F [VORICONAZOLE]
MFC (Candida albicans [1]): 0.06 µg/mL (≈ 0.172 µM)
MFC (Nakaseomyces glabratus [2]): > 4 µg/mL
MFC (Candida parapsilosis [3]): 0.06 µg/mL (≈ 0.172 µM)
MFC (Pichia kudriavzevii [4]): 0.5 µg/mL (≈ 1.43 µM)
MFC (Clavispora lusitaniae [5]): 0.06 µg/mL (≈ 0.172 µM)
MFC (Candida tropicalis [6]): 0.12 µg/mL (≈ 0.344 µM)
MFC [7]: 0.25 µg/mL (≈ 0.716 µM)
MFC (Saccharomyces cerevisiae [8]): > 4 µg/mL
MFC [9]: 0.06 µg/mL (≈ 0.172 µM)
MFC (Cryptococcus gattii [10]): 0.125 µg/mL (≈ 0.358 µM)
MFC (Trichosporon inkin [11]): 0.03 µg/mL (≈ 0.0859 µM)
MFC (Trichosporon asahii [12]): > 8 µg/mL
MFC (Geotrichum candidum [13]): > 4 µg/mL
MFC (Aspergillus fumigatus [14]): 0.5 µg/mL (≈ 1.43 µM)
MFC (Aspergillus terreus [15]): 1 µg/mL (≈ 2.86 µM)
MFC (Aspergillus flavus [16]): 1 µg/mL (≈ 2.86 µM)
MFC (Aspergillus niger [17]): 2 µg/mL (≈ 5.73 µM)
MFC (Rhizomucor): > 8 µg/mL
MFC (Lichtheimia corymbifera): > 8 µg/mL
MFC (Absidia): > 8 µg/mL
MFC [18]: > 8 µg/mL
MFC (Rhizopus arrhizus): > 8 µg/mL
MFC (Rhizopus): > 8 µg/mL
MFC (Mucor hiemalis): > 8 µg/mL
MFC (Mucor): > 8 µg/mL
MFC (Cunninghamella [19]): > 8 µg/mL
MFC (Lomentospora prolificans): > 8 µg/mL
MFC (Scedosporium apiospermum): > 8 µg/mL
MFC (Talaromyces marneffei): > 8 µg/mL
MFC (Penicillium sp.): > 8 µg/mL
MFC (Fusarium solani): > 8 µg/mL
MFC (Fusarium oxysporum): > 8 µg/mL
MFC (Sporothrix schenckii): > 8 µg/mL
MFC (Curvularia lunata): > 8 µg/mL
MFC (Curvularia australiensis): > 8 µg/mL
MFC [20]: > 8 µg/mL
MIC (Candida albicans [21]): 0.13 µg/mL (≈ 0.372 µM)
MIC (Nakaseomyces glabratus [22]): 1.66 µg/mL (≈ 4.75 µM)
MIC (Candida parapsilosis [23]): 0.08 µg/mL (≈ 0.229 µM)
MIC (Pichia kudriavzevii [24]): 0.53 µg/mL (≈ 1.52 µM)
MIC (Clavispora lusitaniae [25]): 0.07 µg/mL (≈ 0.2 µM)
MIC (Candida tropicalis [26]): 0.48 µg/mL (≈ 1.37 µM)
MIC [27]: 0.24 µg/mL (≈ 0.687 µM)
MIC (Saccharomyces cerevisiae [28]): 0.29 µg/mL (≈ 0.83 µM)
MIC [29]: 0.05 µg/mL (≈ 0.143 µM)
MIC (Cryptococcus gattii [30]): 0.05 µg/mL (≈ 0.143 µM)
MIC (Trichosporon inkin [31]): 0.05 µg/mL (≈ 0.143 µM)
MIC (Trichosporon asahii [32]): 0.04 µg/mL (≈ 0.115 µM)
MIC (Geotrichum candidum [33]): 0.25 µg/mL (≈ 0.716 µM)
MIC (Aspergillus fumigatus [34]): 0.36 µg/mL (≈ 1.03 µM)
MIC (Aspergillus terreus [35]): 0.29 µg/mL (≈ 0.83 µM)
MIC (Aspergillus flavus [36]): 0.41 µg/mL (≈ 1.17 µM)
MIC (Aspergillus niger [37]): 0.33 µg/mL (≈ 0.945 µM)
MIC (Cunninghamella [38]): > 8 µg/mL
